Results taken from ChEMBL document CHEMBL1129385, “Aspartic acid conjugates of 2-(3,4-dichlorophenyl)-N-methyl-N-[(1S)-1(3-aminophenyl)-2-(1-pyrrolidi nyl) ethyl]acetamide: kappa opioid receptor agonists with limited access to the central nervous system” (J Med Chem, 1996).

Experiments:
[1] = tested on: Mus musculus; test: Peak time for Antinociception Tail-flick(min) by icv administration in mice.; format: functional
[2] = species on record: Mus musculus; test: Compound was tested for their agoinst potencies on the electrically stimulated mouse vas deferens.; format: functional
[3] = biological target: T1, Kappa-type opioid receptor (Cavia porcellus, UniProt P41144); test: Compound was tested for the binding affinity and selectivity by competitive inhibition of radioligands on opioid kappa receptor in guinea pig brain membranes; format: cell membranes, Membrane
In short: (§1)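 Competition binding in guinea pig brain membranes for κ opioid sites against 1 nM [³H]U69,593, using a modified Werling method. Ki values are arithmetic means of three experiments.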

[4] = tested on: Mus musculus; test: Compound was evaluated for Antinociceptive potencies in mice for in vivo activity in mouse tail-flick by icv administration; format: functional; conditions: central
[5] = tested on: Mus musculus; test: Compound was evaluated for Antinociceptive potencies in mice for in vivo activity in mouse tail-flick by iv administration; format: functional
[6] = tested on: Mus musculus; test: Compound was evaluated for Antinociceptive potencies in mice for in vivo activity in Analgesic activity in the second phase of the mouse formalin assay by iv administration; format: functional
[7] = tested on: Mus musculus; test: Peak time for Antinociception writhing(min) by icv administration in mice.; format: functional
[8] = tested on: Mus musculus; test: Peak time for Antinociception Tail-flick(min) by iv administration in mice.; format: functional
[9] = tested on: Mus musculus; test: Peak time for Antinociception writhing(min) by iv administration in mice.; format: functional
[10] = tested on: Mus musculus; test: Compound was evaluated for Antinociceptive potencies in mice for in vivo activity Mouse abdominal stretch assay by icv administration; format: functional; conditions: Abdomen, central
[11] = biological target: Mu-type opioid receptor (Cavia porcellus, UniProt P97266); test: Compound was tested for the binding affinity and selectivity by competitive inhibition of radioligands on opioid Mu receptor in guinea pig brain membranes; format: cell membranes, Membrane
In short: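 Competition binding in guinea pig brain membranes for μ opioid sites against 2 nM [³H]DAMGO, using a modified Werling method. Ki values are arithmetic means of three experiments.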

[12] = species on record: Cavia porcellus; test: Compound was tested for their agoinst potencies on the electrically stimulated Guinea pig ileal longitudinal muscle preparation.; format: functional; conditions: Muscle tissue
[13] = biological target: T1, Kappa-type opioid receptor; test: Compound was tested for the binding affinity and selectivity by competitive inhibition of radioligands on Opioid receptor kappa 1 in guinea pig brain membranes; format: cell membranes, Membrane; in short: as §1

Molecule `CN(C(=O)Cc1ccc(Cl)c(Cl)c1)[C@H](CN1CCCC1)c1cccc(NC(=O)[C@@H](N)CC(=O)O)c1` has a Time [1] of 30 min, an IC50 [2] of 2.49 nM and a Ki [3] of 0.34 nM. The ED50 [4] was 0.335 µmol/kg, the ED50 [5] was 0.85 µmol/kg and the ED50 [6] was 0.01 µmol/kg. It also gave a Time [7] of 10 min, a Time [8] of 20 min and a Time [9] of 10 min. It also gave an ED50 [10] of 0.0068 µmol/kg, a Ki [11] of 462 nM and an IC50 [12] of 0.84 nM.
`CN(C(=O)Cc1ccc(Cl)c(Cl)c1)[C@H](CN1CCCC1)c1cccc(NC(=O)C[C@H](N)C(=O)O)c1` showed a Time [1] of 30 min, an IC50 [2] of 6.36 nM and an ED50 [4] of 0.502 µmol/kg. The ED50 [5] was 5.12 µmol/kg, the Time [7] was 30 min and the Time [8] was 30 min. The Time [9] was 10 min, the ED50 [10] was 0.011 µmol/kg and the IC50 [12] was 0.55 nM.
For `CN(C(=O)Cc1ccc(Cl)c(Cl)c1)[C@H](CN1CCCC1)c1cccc(NC(=O)[C@H](N)CC(=O)O)c1`, the IC50 [2] was 4.06 nM, the ED50 [6] was 1.05 µmol/kg and the Time [7] was 10 min. It also gave a Time [9] of 10 min, a Ki [13] of 1.2 nM and an ED50 [10] of 0.046 µmol/kg. The Ki [11] was 280 nM and the IC50 [12] was 4.59 nM.
